# Reference: PMC9123937 (International Journal of Nanomedicine, 2022)
# Experiments:
# [1] = tested on: MHCC-97H cells; assay: Cytotoxicity study; type: cell-based; conditions: Homo sapiens, MHCC97H, 96 h, read-out: 96-hour inhibition rate
# Procedure, shortened: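 MHCC-97H cells seeded at 3×10^3 cells/well in 96-well plates and cultured 24 h. Test compound added at final 0, 6.25, 12.5, 25, 50 or 100 μg/mL for 24, 48, 72 or 96 h at 37°C, with 0.1% DMSO as negative control. MTT (5 mg/mL stock) added for 3.5 h at 37°C, formazan dissolved in DMSO, absorbance read at 490 nm.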
# [2] = tested on: MHCC-97H cells; assay: Apoptosis assay; type: cell-based, human; conditions: 24 h
# Procedure, shortened: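 MHCC-97H cells (high-glucose DMEM, 10% FBS, 37°C, 5% CO2) seeded at 2×10^5 cells/well in 6-well plates and cultured 24 h. Test compound added at 5, 10 or 20 μmol/L for a further 24 h, with 0.1% DMSO and medium controls. Harvested cells stained with Annexin V-FITC and PI for 15 min in the dark in binding buffer, then analysed by flow cytometry.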
smiles,measurement,setting,value
"COc1cc(/C=C/C(=O)CC(=O)/C=C/c2ccc(O)c(OC)c2)ccc1O [CU, curcumin]",inhibition at 100 µg/mL,[1],68.2 ± 1.19%
same,apoptosis rate,[2]; 5 μmol/L,17.29 ± 0.66%
same,apoptosis rate,[2]; 10 μmol/L,25.74 ± 0.61%
same,apoptosis rate,[2]; 20 μmol/L,33.11 ± 1.00%
